Laboratory results from article PMC7012088 (Cancer Biology & Therapy, 2019).

Columns and labels:
[1] = system: ABCB1; conditions: read-out: IC50 ABCB1 inhibition; in vitro; cited from earlier work
[2] = Botryllamide G plasma pharmacokinetics in wild-type mice; format: in vivo; conditions: male, FVB, mouse, iv, 13.4 mg/kg
Summary of the method: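 Destructive sampling (n = 3 per timepoint) ran 0.25–24 h into heparinized plasma. Phospholipid-removal/methanol precipitation, then isocratic C18 LC-MS/MS (20–50,000 ng/mL). AUClast used Bailer's method. t1/2 = ln2/terminal kEL, from concentrations above LLOQ.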

[3] = Aqueous solubility in intravenous formulation; format: physicochemical; conditions: limited the dose to 13.4 mg/kg
[4] = Abcg2 knockout animals (so in the source); cited from earlier work
[5] = Lapatinib brain and plasma exposure in wild-type FVB mice; format: in vivo, mouse
[6] = Lapatinib brain and plasma exposure in Mdr1a/Mdr1b; format: in vivo, mouse; conditions: for lapatinib brain AUC through 8 h: Mdr1a/Mdr1b (-/-) mice; for AUC: male, FVB, mouse, brain, oral

SMILES	IC50 [1]	AUC [2]	Cmax [2]	half-life [2]	aqueous solubility [3]	increase in lapatinib brain concentrations [4]	Kp ([5]; male, FVB, mouse, brain and plasma, oral, 90 mg/kg)	AUC ([5]; male, FVB, mouse, plasma, oral, 90 mg/kg)	lapatinib brain exposure through 1 h (AUC0-1 h) ([5]; wild-type mice, doublet (lapatinib + botryllamide G))	lapatinib brain exposure AUC through 24 h ([5]; wild-type mice, lapatinib + botryllamide G + tariquidar 4 mg/kg i.v. (triplet))	lapatinib plasma AUC ([5]; wild-type mice, lapatinib + botryllamide G, 24 h)	lapatinib brain AUC through 24 h ([5]; wild-type mice, lapatinib alone (abstract))	lapatinib brain exposure through 1 h (AUC0-1 h) ([5]; wild-type mice, singlet (lapatinib alone))	lapatinib brain exposure through 1 h (AUC0-1 h) ([5]; wild-type mice, singlet (lapatinib alone), listed as Lapatinib)	lapatinib brain exposure through 1 h (AUC0-1 h) ([5]; wild-type mice, triplet (lapatinib + botryllamide G + tariquidar))	lapatinib brain exposure through 1 h (AUC0-1 h) ([5]; wild-type mice, triplet (lapatinib + botryllamide G + tariquidar), listed as Lapatinib)	lapatinib brain AUC through 8 h ([6]; lapatinib + botryllamide G)	lapatinib brain AUC through 8 h ([6]; lapatinib alone)	AUC [6]	AUC ([6]; 90 mg/kg)
CO/C(=C\c1ccc(O)cc1)C(=O)N/C=C/c1cc(Br)c(O)c(Br)c1 [botryllamide G]	> 50 µM	2090 ng·h/mL	4110 ng/mL	4.6 h	poor															
CS(=O)(=O)CCNCc1ccc(-c2ccc3ncnc(Nc4ccc(OCc5cccc(F)c5)c(Cl)c4)c3c2)o1 [lapatinib, N-{3-chloro-4-[(3-fluorobenzyl)oxy]phenyl}-6-[5-({[2-(methylsulfonyl)ethyl]amino}methyl)-2-furyl]-4-quinazolinamine]						approximately 40 fold	0.067	66400 ng·h/mL	48.3 ± 14.9 pg·h/mg	2878 pg·h/mg	71,576 h*pg/mg	4461 ng·h/mL	120 ± 39.9 pg·h/mg	120 pg·h/mg	298 ± 44.6 pg·h/mg	298 pg·h/mg	4007 pg·h/mg	2058 pg·h/mg	4010 ng·h/mL	2060 ng·h/mL
